This is a sample that favours compounds with a hit; in the whole collection about 2.4% have one here.
DNMT1 block: blocks human DNA methyltransferase DNMT1; P26358; DNMT1 molecular beacon, Hinp1I cleavage, fluorescence; inhibition (reported as % activation of signal), % at 10 µM; actives 0.83% (n = 360,000); in the data active means inhibition above about 50%
SUMO1 PPI mod: alters human SUMO1 binding to SIM partners | P63165 | SUMO1 binding to a labelled peptide, TR-FRET, 1 h | inhibition, % at 20 µM | actives 0.33% (n = 360,000) | AID 602429; in the data active means inhibition above about 37%
STEP block: inhibitors of human striatal-enriched phosphatase STEP | recombinant STEP, OMFP fluorogenic substrate, fluorescence | AID 588621 | actives 0.25% (n = 360,000) | P54829 | inhibition, % at 20 µM;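 active means inhibition at 20 µM, scaled per plate between control wells, above about 37%, limit read from the data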
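Material: STEP (striatal-enriched tyrosine phosphatase) enzyme, cell-free; Compound dosing: 20 µM single dose in 1% DMSO; Technique: fluorescence read at 480 nm ex / 540 nm em; Times: reaction 20 min, ambient temperature; Medium: 50 mM Bis-Tris pH 6.0 with 2.5 mM DTT and 0.005% Tween 20; Also added: OMFP at 25 µM.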
LMPTP block: blocks human LMPTP phosphatase; P24666; actives 0.22% (n = 360,000); recombinant LMPTP-A, OMFP fluorogenic substrate, fluorescence intensity; inhibition, % at 20 µM;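 active means compounds that cut the enzyme signal by at least half of the control window in the single-dose screen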
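test system = LMPTP-A | amount = 0.625 nM LMPTP-A final | reagent = fluorogenic phosphatase substrate OMFP at 400 µM final | incubation = 50 min at room temperature | benchmarks = no-enzyme low control, uninhibited high control | medium = Bis-Tris pH 6.0, DTT, detergent | signal = fluorescence intensity of OMFP turnover product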
NadD block: NadD (S. aureus) enzyme inhibition | AID 602399 | actives 0.78% (n = 360,000) | inhibition, % at 20 µM | purified NadD enzyme, colorimetric absorbance read-out; in the data active means inhibition above about 26%
Scp1 inh: blocks human Scp-1 phosphatase activity. Q9GZU7. Recombinant Scp1, phosphopeptide, malachite green phosphate absorbance. inhibition, % at 20 µM. actives 0.88% (n = 340,000). AID 493091;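 active means inhibition above about 50% at 20 µM, limit read from the data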
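assay system = SCP-1 phosphatase catalytic domain, residues 76-261 | buffer or medium = 50 mM Tris acetate pH 5.5, 0.005% Tween-20, 10 mM MgCl2 | incubation = enzyme reaction 45 min at room temperature, colour 5 min, stabilisation 30 min | signal = Phosphate-binding colour reagent, absorbance read at 630 nm | measure = % inhibition at 20 µM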
Scp1 confirm: Scp-1 (human) inhibition, single-dose confirmed; recombinant SCP-1 catalytic domain, phosphate release, malachite green absorbance; inhibition, % at 20 µM; AID 540281; shares compounds with Scp1 inh; actives 61% (n = 2,500)
Scp-1 MG ctr: counter-screen for Scp-1 inhibitors: colorimetric interference. Colorimetric interference counterscreen, malachite green absorbance 630 nm. shares compounds with Scp1 inh. 2,500 tested, under 10 active. apparent inhibition (interference), % at 20 µM. AID 540313;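 further: compounds added after enzyme reaction finished so only phosphate colour detection is probed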
Scp1 DSF: Scp-1 (human) binding by thermal shift. actives 25% (n = 1,500). Recombinant SCP1, Sypro Orange thermal shift Tm. AID 540329. thermal shift relative to vanadate control, % at 40 µM. shares compounds with Scp1 inh;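 active means substances whose mean melting-temperature shift, as a percentage of the reference inhibitor's shift, reaches about 5.3%, limit read from the data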
Numbers stand for hits; – = inactive; · = no result shown.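 How the source made its calls, unless noted: active means inhibition of at least 30% at 20 µM; inactive means the rest.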

SMILES	DNMT1 block	SUMO1 PPI mod	STEP block	LMPTP block	NadD block	Scp1 inh	Scp1 confirm	Scp-1 MG ctr	Scp1 DSF
CC(=O)OCC1=C(C(=O)OC(C)(C)C)N2C(=O)[C@@H](NC(=O)Cc3ccccc3)[C@H]2SC1	–	–	–	–	–	91	70	–	8.8
CC(NC(=O)/C(C#N)=C/c1ccc(OCC(=O)O)cc1)c1ccccc1 (centres undefined)	–	–	–	–	–	98	40	–	–
O=C(Nc1ccn(CCCNCc2ccccc2)c(=O)n1)OCc1ccccc1	–	–	–	–	–	–	·	·	·
Cc1cc(=O)[nH]c2ccccc12	–	–	–	–	–	–	·	·	·
Cc1nc(N)[nH]c(=O)c1CCCNc1ccc(CCCCC2(CCl)OCCO2)cc1	–	–	–	–	–	–	·	·	·
Cn1c(SCC(=O)c2ccc(O)c(O)c2)nnc1-c1cccs1	–	–	–	–	–	67	50	–	–
COc1ccccc1NC(=O)Cn1c(C)nc2c(sc(=S)n2Cc2ccco2)c1=O	–	–	–	–	–	–	·	·	·
CN(Cc1cnc2nc(N)nc(N)c2n1)c1ccc(C(=O)NC(CCC(=O)O)C(=O)O)cc1C(F)(F)F (centres undefined)	–	–	–	–	–	50	–	–	·
CC(=O)Nc1cccc(-c2csc(N)n2)c1	–	–	–	–	–	–	·	·	·
Cc1ccc(S(=O)(=O)Nc2csc(C)c2C(=O)O)cc1	·	·	·	·	·	60.8	58.5	–	15.3
Cc1c(N)c(C(C)(C)C)cc(C(C)(C)C)c1[N+](=O)[O-]	–	–	–	–	–	–	·	·	·
O=C(Nc1cccc2nsnc12)c1ccc2c(c1)OCCO2	–	–	–	–	–	69.5	–	–	·
COc1ccccc1OCc1nc2ccccc2n1C	–	–	–	–	–	–	·	·	·
Nc1ccc2nc(-c3ccc(Cl)cc3)[nH]c2c1	–	–	–	–	–	–	·	·	·
O=C1NC[C@H](Cc2ccc(O)cc2)N(C[C@H]2CCCN2C[C@H](Cc2ccc(O)cc2)N2C[C@H](Cc3ccc(O)cc3)N(CCc3ccccc3)C(=O)C2=O)C1=O	–	–	–	–	–	·	·	·	·
COc1ccc(NC(=O)c2cccs2)cc1	–	–	–	–	–	–	·	·	·
CN(C)S(=O)(=O)c1ccc(Cl)c(NC(=O)COC(=O)/C=C/c2ccco2)c1	–	–	–	–	–	69	46	–	–
COc1ccc(NC(=O)CN(C)C(=O)c2cc3c(s2)CCCCC3)cc1	–	–	–	–	–	–	·	·	·
Cc1nn(Cc2cccc(C(=O)Nc3ccn(Cc4ccccc4)n3)c2)c(C)c1[N+](=O)[O-]	–	–	–	–	–	–	·	·	·
CCCc1cc(=O)oc2c(CN3CCOCC3)c(O)ccc12	–	–	–	–	–	–	·	·	·
O=[N+]([O-])c1cccc(-c2csc(N/N=C/c3cccc(O)c3)n2)c1	–	–	–	–	–	72	51	–	19
O=C(CSc1nnc2ccccn12)NC(=O)c1ccccc1Cl	–	–	–	–	–	66	51	–	–
Cc1cccc2cc(/C=N/NC(=O)c3ccccc3O)c(Cl)nc12	–	–	–	–	–	95.4	72.7	–	–
COc1ccc(C2C(C(C)=O)=C(O)C(=O)N2c2ccc(Br)cn2)cc1 (centres undefined)	–	–	–	–	–	–	·	·	·
CCc1cccc(C)c1NC(=O)CCCN1C(=O)CN(C)C1=O	–	–	–	–	–	–	–	–	·
SMILES	DNMT1 block	SUMO1 PPI mod	STEP block	LMPTP block	NadD block	Scp1 inh	Scp1 confirm	Scp-1 MG ctr	Scp1 DSF
O=[N+]([O-])c1ccc(Sc2cccc3cccnc23)c2cccnc12	–	–	–	–	–	–	·	·	·
Nc1cc(SCc2ccc(Cl)cc2Cl)ncn1	–	–	–	–	–	–	·	·	·
CC1=C(C(=O)Nc2ccc(CC(=O)NCc3ccccc3C)cc2)SCCO1	–	–	–	–	–	–	·	·	·
O=C(NCc1cccc(F)c1)C1CCC(=O)N(CCc2cccc(F)c2)C1 (centres undefined)	–	–	–	–	–	–	·	·	·
O=C(NCc1cccnc1)C1CCN(C(=O)c2ccc(Cl)cc2Cl)CC1	–	–	–	–	–	–	·	·	·
O=C(CCC1N=C2c3ccccc3N=C(SCC(=O)NCc3ccco3)N2C1=O)NCc1ccco1 (centres undefined)	–	–	–	–	–	83	69	–	–
COc1cccc(OC)c1C(=O)OCC(=O)N(c1ccccc1)C1CCCCC1	–	–	–	–	–	–	·	·	·
O=C1CNC(=O)/C1=C\N1CCN(C(c2ccccc2)c2ccccc2)CC1	–	–	–	–	–	55.5	–	–	·
C=CCNC(=O)c1onc(CSc2cccc(OC)c2)c1C(=O)NCC=C	–	–	–	–	–	–	·	·	·
CSc1ccc(/C=N/NC(=O)c2ccc(C)c(C)c2)cc1	–	–	–	–	–	83	59	–	–
Cc1ccccc1NC(=O)c1ccc(CSc2ncccn2)cc1	–	–	–	–	–	–	·	·	·
CC(C)n1cnnc1SCC(=O)NC(=O)c1ccccc1	–	–	–	–	–	–	·	·	·
COc1ccccc1CNC(=O)[C@H](C)N1C(=O)N2CCc3c([nH]c4ccccc34)[C@@]2(C)C1=O	–	–	–	–	–	–	·	·	·
O=C1CC(C(=O)Nc2ccc(O)c(C(=O)O)c2)C(c2ccccc2)O1 (centres undefined)	–	–	–	–	–	51	30	–	–
CCOC(=O)c1ccc2c(c1)N(CC)C(=O)c1ccccc1S2	–	–	–	–	–	83	–	–	·
CCn1c(=O)c(NC(=O)c2ccccc2)c2n(c1=S)CCCCC2	–	–	–	–	–	61	40	–	–
CCNc1nc(NCC)n2c(SCC(=O)Nc3cccc(Cl)c3)nnc2n1	–	–	–	–	–	54	50	–	–
